Measurements from ChEMBL document CHEMBL2016487, “Pyrazolopyrimidines as dual Akt/p70S6K inhibitors” (Bioorg Med Chem Lett, 2012).

Legend:
PC-3 [1] = assay: Inhibition of ribosomal protein S6 phosphorylation in human PC3 cells xenografted model at 100 mg/kg bid; type: functional
In short: (§1)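 PC-3 prostate carcinoma model; compound given at 100 mg/kg bid, five doses in total before phospho-S6, phospho-GSK3β and phospho-PRAS40 levels were measured.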

[2] = Clearance in dog at 3 mg/kg; type: ADME, organism-based, Canis lupus familiaris; set-up: dose 3 mg/kg; conditions: in vivo
[3] = Half life in rat at 2.5 mg/kg, po; type: ADME, organism-based; set-up: dose 2.5 mg/kg, route oral; conditions: in vivo
[4] = target: T1, Ribosomal protein S6 kinase beta-1 (Homo sapiens, UniProt P23443); assay: Inhibition of p70S6K-mediated ribosomal protein S6 phosphorylation in human PC3 cells after 3 hrs by chemiluminescence assay; type: cell-based, PC-3
T1 sequence (P23443 whole entry): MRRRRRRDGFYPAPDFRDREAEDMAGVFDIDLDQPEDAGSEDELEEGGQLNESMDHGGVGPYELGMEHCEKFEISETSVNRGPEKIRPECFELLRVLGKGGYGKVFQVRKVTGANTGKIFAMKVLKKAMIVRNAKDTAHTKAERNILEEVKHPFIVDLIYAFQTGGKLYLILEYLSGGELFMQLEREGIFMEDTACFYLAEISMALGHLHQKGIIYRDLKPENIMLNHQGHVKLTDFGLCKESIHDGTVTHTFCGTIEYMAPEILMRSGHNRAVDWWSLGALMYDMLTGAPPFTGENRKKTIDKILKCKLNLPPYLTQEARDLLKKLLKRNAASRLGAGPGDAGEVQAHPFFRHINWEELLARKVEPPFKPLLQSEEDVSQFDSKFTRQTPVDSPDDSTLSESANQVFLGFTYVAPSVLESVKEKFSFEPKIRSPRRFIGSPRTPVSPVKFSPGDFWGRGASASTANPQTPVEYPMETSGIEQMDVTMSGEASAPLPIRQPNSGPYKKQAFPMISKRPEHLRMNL
In short: (§2)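 A549 or PC-3 cells seeded at 7.5 × 10³ cells/well in DMEM with heat-inactivated 10% FBS, 1% penicillin–streptomycin, 1% non-essential amino acids, grown 48 h at 37 °C, 5% CO₂. Treated 3 h with compound at 1.2–300 nM, triplicate, 0.2% DMSO final. Fixed in 4% formaldehyde, blocked, probed with anti-phospho-S6 (Ser240/244) and anti-total-S6 overnight at 4 °C, chemiluminescent read-out.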

[5] = Clearance in rat at 2.5 mg/kg; type: ADME, organism-based; set-up: dose 2.5 mg/kg; conditions: in vivo
[6] = Half life in monkey at 3 mg/kg, po; type: ADME, organism-based, Macaca mulatta; set-up: dose 3 mg/kg, route oral; conditions: rhesus monkey, in vivo
[7] = Cmax in monkey at 3 mg/kg, po; type: ADME, organism-based, Macaca mulatta; set-up: dose 3 mg/kg, route oral; conditions: rhesus monkey, in vivo
[8] = Cmax in dog at 3 mg/kg, iv; type: ADME, organism-based, Canis lupus familiaris; set-up: dose 3 mg/kg, route intravenous; conditions: in vivo
[9] = Half life in monkey at 3 mg/kg, iv; type: ADME, organism-based, Macaca mulatta; set-up: dose 3 mg/kg, route intravenous; conditions: rhesus monkey, in vivo
[10] = Cmax in rat at 2.5 mg/kg, po; type: ADME, organism-based; set-up: dose 2.5 mg/kg, route oral; conditions: in vivo
[11] = Cmax in monkey at 3 mg/kg, iv; type: ADME, organism-based, Macaca mulatta; set-up: dose 3 mg/kg, route intravenous; conditions: rhesus monkey, in vivo
[12] = Volume of distribution in monkey at 3 mg/kg; type: ADME, organism-based, Macaca mulatta; set-up: dose 3 mg/kg; conditions: rhesus monkey, in vivo
[13] = Oral bioavailability in monkey at 3 mg/kg; type: ADME, organism-based, Macaca mulatta; conditions: rhesus monkey, in vivo
A549 [14] = assay: Anticancer activity against human A549 cell xenografted model at 100 mg/kg, po qd for 2 days every 4 days; type: functional; conditions: read-out: TGI
In short: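 A549 xenograft; oral dosing at 50 mg/kg qd, or 100 mg/kg qd for two days every 4 days; tumor growth inhibition determined.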

[15] = Half life in dog at 3 mg/kg, po; type: ADME, organism-based, Canis lupus familiaris; set-up: dose 3 mg/kg, route oral; conditions: in vivo
PC-3 [16] = assay: Inhibition of PRAS40 phosphorylation in human PC3 cells xenografted model at 100 mg/kg bid; type: functional; in short: as §1
PC-3 [17] = assay: Inhibition of GSK3beta phosphorylation in human PC3 cells xenografted model at 100 mg/kg bid; type: functional; in short: as §1
[18] = Volume of distribution in rat at 2.5 mg/kg; type: ADME, organism-based; set-up: dose 2.5 mg/kg; conditions: in vivo
[19] = Oral bioavailability in dog at 3 mg/kg; type: ADME, organism-based, Canis lupus familiaris; conditions: in vivo
Canis familiaris [20] = assay: Dose normalized AUC in dog at 3 mg/kg, po; type: ADME, organism-based, Canis lupus familiaris; set-up: dose 3 mg/kg, route oral; conditions: in vivo
[21] = Cmax in dog at 3 mg/kg, po; type: ADME, organism-based, Canis lupus familiaris; set-up: dose 3 mg/kg, route oral; conditions: in vivo
[22] = Plasma concentration in mouse at 100 mg/kg after 4 hrs; type: ADME, organism-based; set-up: dose 100 mg/kg
In short: (§3)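 Mouse plasma levels measured 1 and 4 h after a 100 mg/kg dose.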

PC-3 [23] = assay: Anticancer activity against human PC3 prostate tumor cell xenografted model at 50 mg/kg, po qd for 15 days; type: functional; conditions: PC-3, 360 h, read-out: TGI
In short: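 PC-3 xenograft efficacy study; oral dosing at 50 mg/kg qd for 15 days, tumor growth inhibition determined.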

[24] = target: T2, RAC-alpha serine/threonine-protein kinase (Homo sapiens, UniProt P31749); assay: Inhibition of AKT1 after 3 hrs by luciferase based chemiluminescence assay
T2 sequence (P31749 whole entry): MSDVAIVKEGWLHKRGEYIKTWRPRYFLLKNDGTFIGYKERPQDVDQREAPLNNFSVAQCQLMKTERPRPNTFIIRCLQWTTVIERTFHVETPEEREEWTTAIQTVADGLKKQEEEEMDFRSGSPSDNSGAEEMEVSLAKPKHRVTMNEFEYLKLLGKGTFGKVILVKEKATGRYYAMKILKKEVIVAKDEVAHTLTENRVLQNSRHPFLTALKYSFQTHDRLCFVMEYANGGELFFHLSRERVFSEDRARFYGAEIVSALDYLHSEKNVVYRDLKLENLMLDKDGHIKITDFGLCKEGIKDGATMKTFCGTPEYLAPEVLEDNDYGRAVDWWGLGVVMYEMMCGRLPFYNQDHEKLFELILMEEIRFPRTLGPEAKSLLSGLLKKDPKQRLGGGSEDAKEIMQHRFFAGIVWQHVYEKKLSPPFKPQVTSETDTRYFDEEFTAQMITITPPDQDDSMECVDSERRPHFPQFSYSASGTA

[25] = Clearance in monkey at 3 mg/kg; type: ADME, organism-based, Macaca mulatta; set-up: dose 3 mg/kg; conditions: rhesus monkey, in vivo
A549 [26] = assay: Anticancer activity against human A549 cell xenografted model at 50 mg/kg, po qd for 2 days every 4 days; type: functional; conditions: read-out: TGI
Rhesus monkey [27] = assay: Dose normalized AUC in monkey at 3 mg/kg, po; type: ADME, organism-based, Macaca mulatta; set-up: dose 3 mg/kg, route oral; conditions: in vivo
[28] = target: T2, RAC-alpha serine/threonine-protein kinase; assay: Inhibition of AKT1-mediated GSK3beta phosphorylation in human PC3 cells after 3 hrs by chemiluminescence assay; type: cell-based, PC-3
In short: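 PC-3 cells seeded at 7.5 × 10³ cells/well, grown 24 h, then serum-starved 24 h. Compound treatment 3 h in triplicate (0.2% DMSO final), followed by 100 ng/ml IGF1 for 30 min. Fixed and processed as a cell ELISA using anti-phospho-GSK3β (S9) and anti-total-GSK3β antibodies, chemiluminescent read-out.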

[29] = Cmax in rat at 2.5 mg/kg, iv; type: ADME, organism-based; set-up: dose 2.5 mg/kg, route intravenous; conditions: in vivo
Canis familiaris [30] = assay: Dose normalized AUC in dog at 3 mg/kg, iv; type: ADME, organism-based, Canis lupus familiaris; set-up: dose 3 mg/kg, route intravenous; conditions: in vivo
[31] = target: T1, Ribosomal protein S6 kinase beta-1; assay: Inhibition of p70S6K after 3 hrs by luciferase based chemiluminescence assay
[32] = Plasma concentration in mouse at 100 mg/kg after 1 hr; type: ADME, organism-based; set-up: dose 100 mg/kg; in short: as §3
[33] = Half life in rat at 2.5 mg/kg, iv; type: ADME, organism-based; set-up: dose 2.5 mg/kg, route intravenous; conditions: in vivo
Rattus norvegicus [34] = assay: Dose normalized AUC in rat at 2.5 mg/kg, iv; type: ADME, organism-based; set-up: dose 2.5 mg/kg, route intravenous; conditions: in vivo
[35] = Oral bioavailability in rat at 2.5 mg/kg; type: ADME, organism-based; conditions: in vivo
[36] = Volume of distribution in dog at 3 mg/kg; type: ADME, organism-based, Canis lupus familiaris; set-up: dose 3 mg/kg; conditions: in vivo
Rhesus monkey [37] = assay: Dose normalized AUC in monkey at 3 mg/kg, iv; type: ADME, organism-based, Macaca mulatta; set-up: dose 3 mg/kg, route intravenous; conditions: in vivo
Rattus norvegicus [38] = assay: Dose normalized AUC in rat at 2.5 mg/kg, po; type: ADME, organism-based; set-up: dose 2.5 mg/kg, route oral; conditions: in vivo
[39] = target: T1, Ribosomal protein S6 kinase beta-1; assay: Inhibition of p70S6K-mediated ribosomal protein S6 phosphorylation in human A549 cells after 3 hrs by chemiluminescence assay; type: cell-based; in short: as §2
[40] = Half life in dog at 3 mg/kg, iv; type: ADME, organism-based, Canis lupus familiaris; set-up: dose 3 mg/kg, route intravenous; conditions: in vivo

Question: With `Cc1c(NCCN2CCCC2)cc(C(=O)CCC(F)(F)F)cc1N1CCN(c2ncnc3[nH]nc(Br)c23)CC1` [XL-418] as the compound, how does the inhibition in vivo at 100 mg/kg (PC-3 [1]) read?
Answer: 90%

Question: What about the clearance [2] of the same compound?
Answer: 26 mL/min/kg

Question: And the half-life [3]?
Answer: 7.9 h

Question: And the IC50 [4]?
Answer: 55 nM

Question: What about the clearance [5] of the same compound?
Answer: 45.4 mL/min/kg

Question: What about the half-life [6] of the same compound?
Answer: 6.4 h

Question: What about the Cmax [7] of the same compound?
Answer: 400 nM

Question: And the Cmax [8]?
Answer: 210 nM

Question: And the half-life [9]?
Answer: 6.1 h

Question: What about the Cmax [10] of the same compound?
Answer: 40 nM

Question: And the Cmax [11]?
Answer: 580 nM

Question: And the Vd [12]?
Answer: 6.9 L/kg

Question: What about the bioavailability [13] of the same compound?
Answer: 77%

Question: What about the inhibition in vivo at 100 mg/kg (A549 [14]) of the same compound?
Answer: 96%

Question: And the half-life [15]?
Answer: 10.4 h

Question: And the inhibition in vivo at 100 mg/kg (PC-3 [16])?
Answer: 76%

Question: And the inhibition in vivo at 100 mg/kg (PC-3 [17])?
Answer: 46%

Question: And the Vd [18]?
Answer: 12.9 L/kg

Question: What about the bioavailability [19] of the same compound?
Answer: 58%

Question: What about the AUC/dose (Canis familiaris [20]) of the same compound?
Answer: 0.54 µM·kg·h/mg

Question: What about the Cmax [21] of the same compound?
Answer: 100 nM

Question: And the concentration at 4 h [22]?
Answer: 3100 nM

Question: What about the inhibition in vivo at 50 mg/kg (PC-3 [23]) of the same compound?
Answer: 52%

Question: What about the IC50 [24] of the same compound?
Answer: 1 nM

Question: And the clearance [25]?
Answer: 20.5 mL/min/kg

Question: And the inhibition in vivo at 50 mg/kg (A549 [26])?
Answer: 71%

Question: What about the AUC/dose (Rhesus monkey [27]) of the same compound?
Answer: 0.94 µM·kg·h/mg

Question: And the IC50 [28]?
Answer: 194 nM

Question: And the Cmax [29]?
Answer: 330 nM

Question: What about the AUC/dose (Canis familiaris [30]) of the same compound?
Answer: 0.95 µM·kg·h/mg

Question: And the IC50 [31]?
Answer: 2 nM

Question: And the concentration at 1 h [32]?
Answer: 1600 nM

Question: What about the half-life [33] of the same compound?
Answer: 3.5 h

Question: What about the AUC/dose (Rattus norvegicus [34]) of the same compound?
Answer: 0.64 µM·kg·h/mg

Question: And the bioavailability [35]?
Answer: 35%

Question: And the Vd [36]?
Answer: 17 L/kg

Question: What about the AUC/dose (Rhesus monkey [37]) of the same compound?
Answer: 1.22 µM·kg·h/mg

Question: What about the AUC/dose (Rattus norvegicus [38]) of the same compound?
Answer: 0.17 µM·kg·h/mg

Question: What about the IC50 [39] of the same compound?
Answer: 30 nM

Question: What about the half-life [40] of the same compound?
Answer: 7.5 h
